Test results taken from ChEMBL document CHEMBL4364333, “High-throughput screening of bioactive compounds via new catalytic reaction in the pooled mixture” (Bioorg Med Chem Lett, 2019).
Active and inactive are the calls of the source. The calls are words filed in the database; no cut-off is given here.

What was measured:
Format in all cases: cell-based
HeLa [1] = experiment: Cytotoxicity against human HeLa cells expressing alkaline phosphatase assessed as reduction in cell viability at 40 uM incubated for 3 hrs by WST-1 assay
Outline: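 HeLa cells stably expressing soluble secretory alkaline phosphatase, seeded at equal numbers, exposed to diluted test material for 3 h. Cytotoxicity read out as the number of live cells.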

HeLa [2] = experiment: Inhibition of alkaline phosphatase secretion in human HeLa cells incubated for 3 hrs
Outline: (§1)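 HeLa cells stably expressing soluble secretory alkaline phosphatase, seeded at equal numbers, exposed to diluted test material for 3 h. Secretion read out as alkaline phosphatase enzymatic activity in the culture medium.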

HeLa [3] = experiment: Inhibition of alkaline phosphatase secretion in human HeLa cells at 40 uM incubated for 3 hrs; outline: as §1
HeLa [4] = experiment: Inhibition of alkaline phosphatase secretion in human HeLa cells at 50 uM incubated for 3 hrs
Outline: (§2)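 HeLa cells stably expressing soluble secretory alkaline phosphatase, seeded at equal cell numbers, were incubated with the test sample for 3 h. Alkaline phosphatase enzymatic activity in the culture medium was measured as the secretion read-out. Live cell number was counted in parallel to assess cytotoxicity.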

HeLa [5] = experiment: Inhibition of alkaline phosphatase secretion in human HeLa cells at 18 uM incubated for 3 hrs; outline: as §2

Structure (SMILES)	Activity (HeLa [1])	other results
Cn1cc(C(c2cn(C)c3ccccc23)C(F)(F)C(F)(F)F)c2ccccc21	Non-Toxic	–
COc1ccc2[nH]cc(C(c3c[nH]c4ccccc34)C(F)(F)F)c2c1 (centres undefined)	Non-Toxic	inhibition (HeLa [2]): Active
Cn1cc(C(c2cn(C)c3ccccc23)C(F)(F)F)c2ccccc21	Non-Toxic	–
Fc1ccc2[nH]cc(C(c3c[nH]c4ccc(F)cc34)C(F)(F)F)c2c1	Non-Toxic	–
FC(F)(F)C(c1c[nH]c2ccccc12)c1c[nH]c2ccccc12	Non-Toxic	inhibition (HeLa [3]): Active
Cn1cc(C(c2c[nH]c3ccccc23)C(F)(F)F)c2ccccc21 (centres undefined)	Non-Toxic	–
FC(F)(F)C(F)(F)C(c1c[nH]c2ccccc12)c1c[nH]c2ccccc12	Non-Toxic	inhibition (HeLa [2]): Active
Fc1ccc2[nH]cc(C(c3c[nH]c4ccccc34)C(F)(F)F)c2c1 (centres undefined)	Non-Toxic	–
Fc1cc(F)c2c(c1)[C@H]1CCC[C@H]1C(c1cccnc1)N2 (some centres undefined)	–	inhibition (HeLa [4]): Active
Cn1cc(C(c2c[nH]c3ccccc23)C(F)(F)C(F)(F)F)c2ccccc21 (centres undefined)	Non-Toxic	–
FC(F)(F)C(F)(F)C(c1c[nH]c2ccc(Br)cc12)c1c[nH]c2ccc(Br)cc12	Non-Toxic	–
FC(F)(F)C(c1c[nH]c2ccc(Br)cc12)c1c[nH]c2ccc(Br)cc12	Non-Toxic	inhibition (HeLa [2]): Active
FC(F)(F)C(c1c[nH]c2ccccc12)c1c[nH]c2ccc(Br)cc12 (centres undefined)	Non-Toxic	inhibition (HeLa [2]): Active
C[C@H]1CCC/C=C/[C@@H]2C[C@H](O)C[C@H]2[C@H](O)/C=C/C(=O)O1	–	inhibition (HeLa [5]): Active
